Measured values published in article PMC12377326 (RSC Advances, 2025).
Several values for one entry are separate records, joined by “and”; a condition that tells them apart may be missing. Equal values may be shown once.

What was measured:
hCA II = hCA II (Homo sapiens, UniProt P00918); test: hCA II counterscreen; type: biochemical; conditions: for S II = (IC50 hCA II, nM)/(IC50 hCA IX, nM): selectivity for CA IX over CA II
Summary of the method: (§1)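 Recombinant human enzymes, >95% pure: hCA I (Ala2–Phe261) for line 1 and hCA II (Ser2–Lys260) for line 2. Run under the same conditions as the hCA IX assay at 25 °C. IC50 is the mean ± SD, n = 3. Where solubility prevented a full titration, IC50 was extrapolated from the linear range of the curve. Selectivity index = IC50 (hCA I or hCA II, nM)/IC50 (hCA IX, nM).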

hCA I = hCA I (Homo sapiens, UniProt P00915); test: hCA I counterscreen; type: biochemical; conditions: for S I = (IC50 hCA I, nM)/(IC50 hCA IX, nM): selectivity for CA IX over CA I
Summary of the method: as §1

hCA IX [1] = molecular target: T1, hCA IX (Homo sapiens, UniProt Q16790); test: Steady-state CO2-hydrase enzyme kinetics; type: biochemical; conditions: Lineweaver–Burk and Michaelis–Menten plots; unchanged Km, reduced Vmax
hCA IX [2] = molecular target: T1, hCA IX; test: biochemical; conditions: stopped-flow CO2-hydrase assay

hCA I, sequence (P00915 2-261): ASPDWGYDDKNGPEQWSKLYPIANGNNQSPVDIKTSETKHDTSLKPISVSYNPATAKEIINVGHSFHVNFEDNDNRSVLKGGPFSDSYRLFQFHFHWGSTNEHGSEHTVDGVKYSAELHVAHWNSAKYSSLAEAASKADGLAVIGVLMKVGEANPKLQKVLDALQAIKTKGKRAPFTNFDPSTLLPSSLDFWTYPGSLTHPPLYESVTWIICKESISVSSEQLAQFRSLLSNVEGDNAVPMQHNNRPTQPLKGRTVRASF

IC50 (hCA II) [nM]	S II = (IC50 hCA II, nM)/(IC50 hCA IX, nM) (hCA II)	IC50 (hCA I) [nM]	S I = (IC50 hCA I, nM)/(IC50 hCA IX, nM) (hCA I)	mode of inhibition (hCA IX [1])	S II = (IC50 hCA II, nM)/(IC50 hCA IX, nM) (hCA II; listed as palustric)	S I = (IC50 hCA I, nM)/(IC50 hCA IX, nM) (hCA I; listed as palustric)	S II = (IC50 hCA II, nM)/(IC50 hCA IX, nM) (hCA II; listed as pimaric)	IC50 (hCA IX [2]; IC50 CA IX (printed in μM), mean ± SD) [µM]	IC50 (hCA IX [2]; IC50 hCA IX, pH 7.4, 25 °C, mean ± SD (n = 3)) [µM]	S I = (IC50 hCA I, nM)/(IC50 hCA IX, nM) (hCA I; listed as pimaric)	Structure (SMILES)
680 ± 50	4.6	1500 ± 120	10 and 10.2	non-competitive							CC(C)C1=CC[C@H]2C(=C1)CC[C@@H]1[C@]2(C)CCC[C@@]1(C)C(=O)O [Levopimaric acid, levopimaric acid]
1450 ± 120	5.0	2250 ± 200	7.8	non-competitive	≈ 5	≈ 8					CC(C)C1=CC2=C(CC1)[C@@]1(C)CCC[C@@](C)(C(=O)O)[C@@H]1CC2 [Palustric acid, palustric acid]
1620 ± 130	4.8	2700 ± 250	7.9	non-competitive			≈ 5	0.341 ± 0.0064	0.341 ± 0.00637	≈ 8	C=C[C@@]1(C)C=C2CC[C@@H]3[C@](C)(CCC[C@@]3(C)C(=O)O)[C@H]2CC1 [Pimaric acid, pimaric acid]
